Shown are actives, neighbours in structure and some others; about 2.3% of the full set was active somewhere.
OXTR ag – human OXTR agonism | CHO-OTR cells, Fluo-8 calcium fluorescence; normalized: DMSO 0%, oxytocin 100% | activation, % at 3 µM | P30559 | 0.32% of 320,000 active;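 active = activation above the mean of all tested compounds plus 3 SD, cutoff set per screening run, cut at about 20% in these data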;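 also: peak over basal fluorescence ratio from a 100 s FLIPR kinetic read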
Target sequence (P30559 whole entry, looked up): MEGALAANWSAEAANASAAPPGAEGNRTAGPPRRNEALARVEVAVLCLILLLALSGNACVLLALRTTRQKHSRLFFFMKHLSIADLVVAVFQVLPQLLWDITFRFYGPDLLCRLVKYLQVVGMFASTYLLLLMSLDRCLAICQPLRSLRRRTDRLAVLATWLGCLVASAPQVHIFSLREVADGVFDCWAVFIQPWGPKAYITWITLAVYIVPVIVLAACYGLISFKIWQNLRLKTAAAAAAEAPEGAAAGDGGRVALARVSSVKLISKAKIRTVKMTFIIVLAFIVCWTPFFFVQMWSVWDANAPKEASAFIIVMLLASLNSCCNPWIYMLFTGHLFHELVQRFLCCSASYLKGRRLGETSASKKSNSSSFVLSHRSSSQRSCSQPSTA
TAAR1 antagonist – antagonists of human TAAR1. CHO RD-HGA16 TAAR1, Fluo-8 calcium fluorescence, antagonist. Q96RJ0. 1.5% of 360,000 active. AID 624466. inhibition, % at 3 µM;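 active = inhibition above a per-plate cutoff, the mean inhibition of test compounds on that plate plus 3 SD, cut at about 49% in these data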;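 also: 0% = DMSO plus EC80 beta-PEA response and 100% = DMSO alone without agonist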
Target sequence (Q96RJ0 whole entry, looked up): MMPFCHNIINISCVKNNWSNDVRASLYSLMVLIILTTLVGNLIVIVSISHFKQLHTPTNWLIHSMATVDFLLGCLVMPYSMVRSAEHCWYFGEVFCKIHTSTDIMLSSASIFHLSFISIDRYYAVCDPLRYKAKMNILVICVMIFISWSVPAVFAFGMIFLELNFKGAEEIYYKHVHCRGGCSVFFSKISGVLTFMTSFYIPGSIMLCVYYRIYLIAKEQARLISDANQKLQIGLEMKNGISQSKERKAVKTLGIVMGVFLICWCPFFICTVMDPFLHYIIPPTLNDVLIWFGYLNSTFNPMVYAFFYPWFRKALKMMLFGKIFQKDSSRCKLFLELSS
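test system = CHO RD-HGA16 cells bearing hTAAR1 | replication = singlicate | controls = DMSO-only wells and EC80 β-PEA-stimulated wells | reagent = EC80 β-phenethylamine stimulus | read-out basis = percent inhibition of PEA-evoked calcium signal, max/basal emission ratio | schedule = seeding 17-24 h prior, 75-min 37 °C, 30-min RT dye loading | signal = kinetic Fluo-8 calcium fluorescence measurement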
OXTR potentiate – potentiators of human oxytocin receptor; P30559; CHO-OTR cells, Fluo-8 calcium fluorescence, potentiator mode; 0% = oxytocin EC15, 100% = EC100; activation, % at 3 µM; 0.061% of 320,000 active;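 active = activation above that plate's cutoff, the mean activation of tested compounds plus 3 SD, cut at about 6.6% in these data, passing the limit was not always enough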;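 also: 100% uses oxytocin at 75 nM as the full agonist control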
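Material: CHO-OTR cells, human receptor; compound dosing: single dose, 3.0 µM nominal final compound concentration; schedule: 6 min compound pre-incubation at room temperature, 100 s kinetic read; measured by: kinetic Fluo-8 calcium fluorescence; read-out basis: % activation vs EC15 and EC100 oxytocin; controls: EC15 oxytocin alone as 0%, 75 nM oxytocin as 100%; replicates: singlicate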
V1R ag counter – counter-screen for oxytocin receptor agonists: human V1a receptor agonists | P37288 | CHO-V1R cells, Fluo-8 calcium fluorescence, agonist mode; 0% DMSO, 100% 3 nM vasopressin | activation, % at 3 µM | 0.25% of 320,000 active;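 active = activation above the mean activation of all tested compounds plus 3 SD, per screening run, cut at about 20% in these data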;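 also: signal is peak over basal fluorescence ratio across a 100 second FLIPR read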
TAAR1 ag – human TAAR1 agonism | Q96RJ0 | CHO RD-HGA16 TAAR1, Fluo-8 calcium fluorescence; vehicle wells 0%, saturating PEA agonist 100% | activation, % at 3 µM | 0.99% of 360,000 active | AID 624467;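 active = activation above the mean activation of all test compounds in the run plus 3 SD, cut at about 38% in these data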
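Assay system – CHO-derived RD-HGA16 cells with stable Gα16 and human TAAR1 · Compound dosing – one-point dosing at 3 µM (nominal) · Incubation – 17-24 h seeding, 75 min 37 °C dye, 30 min RT · Measured by – kinetic Fluo-8 calcium fluorescence · Control set – DMSO vehicle as 0%, PEA at EC100 as 100% · Repeats – single well for each compound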
TAAR1 nonsel count – counter-screen for TAAR1 antagonists: nonselective antagonists | shares compounds with TAAR1 antagonist | counterscreen cell line, calcium fluorescence, antagonist mode | inhibition, % at 3 µM | 77% of 2,400 active | AID 651780; in the data active = inhibition above about 22%;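 also: CHO-Ga16 host cells stimulated with ATP at an EC80 level; 0% = agonist EC80 plus vehicle and 100% = vehicle without agonist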
TAAR1 antag conf – human TAAR1 antagonism, confirmed; shares compounds with TAAR1 antagonist; TAAR1-expressing cells, fluorescence antagonist read-out; inhibition, % at 3 µM; 40% of 2,400 active; AID 651785; in the data active = inhibition above about 49%;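 also: CHO-Ga16 host cells challenged with agonist PEA near its EC80; 0% = agonist at EC80 plus vehicle and 100% = vehicle with no agonist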
Ga16 ag counter – counter-screen for TAAR1 antagonists: nonselective Ga16 agonists. activation, % at 3 µM. AID 651953. 18% of 2,400 active. Ga16-expressing cells, calcium fluorescence, agonist counterscreen. shares compounds with TAAR1 antagonist; in the data active = activation above about 12%;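 also: 0% = vehicle wells and 100% = saturating stimulus response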
TAAR1 ag counter – counter-screen for human TAAR1 antagonists: TAAR1 agonists. shares compounds with TAAR1 antagonist. hTAAR1 cell line, fluorescence activation, agonist mode. activation, % at 3 µM. 2% of 2,400 active. AID 651955; in the data active = activation above about 37%;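 also: CHO cells stably expressing TAAR1 with calcium dye readout; 0% = DMSO vehicle and 100% = full agonist response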
Active calls of the source: *.

Results for COc1ccc(OC)c(-c2cc(C(=O)N3CCN(c4ncccn4)CC3)c3ccccc3n2)c1 ?
OXTR ag: -2.6; TAAR1 antagonist: 78.4*; OXTR potentiate: -1.9; V1R ag counter: 0.8; TAAR1 ag: 11.2; TAAR1 nonsel count: 27.6*; TAAR1 antag conf: 46.9; Ga16 ag counter: 7.5; TAAR1 ag counter: 20.0

Results for COc1cc(/C=C/C(=O)NCCc2ccc(S(N)(=O)=O)cc2)ccc1OCC#N ?
OXTR ag: 0.7; TAAR1 antagonist: -6.6; OXTR potentiate: -2.5; V1R ag counter: 0.0; TAAR1 ag: 0.1

Results for CCCCCCSc1cccc(-c2nc3ccc(C)cn3c2NCc2ccccc2)c1 ?
OXTR ag: -1.9; TAAR1 antagonist: 51.9*; OXTR potentiate: -14.2; V1R ag counter: -0.1; TAAR1 ag: 5.1; TAAR1 nonsel count: 18.1; TAAR1 antag conf: 17.9; Ga16 ag counter: 0.6; TAAR1 ag counter: 2.6

How did COc1cccc(C(=O)Nc2ccccc2)c1 do in these assays?
OXTR ag: -1.6; TAAR1 antagonist: -6.6; OXTR potentiate: -3.8; V1R ag counter: -0.1; TAAR1 ag: 14.8

Results for O=C1c2cccc(OCC(=O)N3CCCc4ccccc43)c2CCN1Cc1ccc(Br)cc1 ?
OXTR ag: -1.2; TAAR1 antagonist: 70.7*; OXTR potentiate: -2.9; V1R ag counter: 0.7; TAAR1 ag: 10.7; TAAR1 nonsel count: 39.5*; TAAR1 antag conf: 51.2*; Ga16 ag counter: 8.5; TAAR1 ag counter: 1.8

What do the screens show for `COc1ccc(NC(=O)c2ccc(C#N)cc2)cc1NS(=O)(=O)c1ccc(F)cc1`?
OXTR ag: 1.2; TAAR1 antagonist: 70.5*; OXTR potentiate: -5.8; V1R ag counter: 2.0; TAAR1 ag: -0.3; TAAR1 nonsel count: 5.5; TAAR1 antag conf: 8.3; Ga16 ag counter: 4.8; TAAR1 ag counter: 4.8

How did COc1ccc(N2CCN(c3ncnc4c3cnn4-c3ccc(C)cc3C)CC2)cc1 do in these assays?
OXTR ag: 6.3; TAAR1 antagonist: 18.2; OXTR potentiate: -11.0; V1R ag counter: 5.1; TAAR1 ag: 0.6

What do the screens show for `CCOC(=O)C1=C(C)Nc2ccccc2N=C1NC(=O)c1oc2ccccc2c1COC`?
OXTR ag: -1.8; TAAR1 antagonist: 70.1*; OXTR potentiate: -4.7; V1R ag counter: 0.3; TAAR1 ag: 14.4; TAAR1 nonsel count: 30.5*; TAAR1 antag conf: 46.0; Ga16 ag counter: 6.1; TAAR1 ag counter: 7.1

Results for C=CCC[C@@H](Cc1ccc(F)cc1)C(=O)OC[C@H](Cc1c[nH]c2ccccc12)NC(=O)[C@H](CC=C)CC(=O)NCCO ?
OXTR ag: 0.1; TAAR1 antagonist: 75.2*; OXTR potentiate: -3.7; V1R ag counter: 0.8; TAAR1 ag: 21.8; TAAR1 nonsel count: 30.4*; TAAR1 antag conf: 41.9; Ga16 ag counter: 6.9; TAAR1 ag counter: 6.6

How did OCCNc1ncnc2c1c(-c1ccccc1)c(-c1ccccc1)n2Cc1ccco1 do in these assays?
OXTR ag: 3.9; TAAR1 antagonist: 11.6; OXTR potentiate: -7.3; V1R ag counter: 7.9; TAAR1 ag: 21.2

How did Cc1ccc(NC(=O)Nc2cccnc2)cc1NC(=O)Nc1cccnc1 do in these assays?
OXTR ag: -1.1; TAAR1 antagonist: 49.9*; OXTR potentiate: -6.0; V1R ag counter: 1.0; TAAR1 ag: 2.0; TAAR1 nonsel count: 18.6; TAAR1 antag conf: 35.3; Ga16 ag counter: 3.5; TAAR1 ag counter: 4.1

How did CC(C)Sc1nc2c([nH]1)c(=N)ncn2Cc1ccccc1 do in these assays?
OXTR ag: -1.1; TAAR1 antagonist: 15.3; OXTR potentiate: -11.8; V1R ag counter: -0.3; TAAR1 ag: -0.8

How did COC(=O)c1ccc(COc2cccn3c(N(C)C(=O)CCC4CCCC4)c(C)nc23)cc1 do in these assays?
TAAR1 antagonist: 68.5*; TAAR1 ag: 3.8; TAAR1 nonsel count: 33.7*; TAAR1 antag conf: 54.8*; Ga16 ag counter: 7.1; TAAR1 ag counter: 12.0

What do the screens show for `Cc1ccc(OCC(=O)NNC(=S)NC(=O)c2ccc(Br)o2)c(C)c1`?
TAAR1 antagonist: 11.4; TAAR1 ag: 10.6

How did N=C1/C(=C\c2ccc(-c3ccc(C(=O)O)cc3)o2)C(=O)N=C2SC=C(c3ccccc3)N12 do in these assays?
TAAR1 antagonist: 53.7*; TAAR1 ag: 22.7; TAAR1 nonsel count: 45.0*; TAAR1 antag conf: 62.5*; Ga16 ag counter: 16.0*; TAAR1 ag counter: 14.5

Results for CCCS(=O)(=O)c1c(S(=O)(=O)CCC)c2c3ccccc3ccn2c1C(=O)OC ?
OXTR ag: -2.6; TAAR1 antagonist: 48.7*; OXTR potentiate: -9.3; V1R ag counter: -0.5; TAAR1 ag: 9.1; TAAR1 nonsel count: 16.4; TAAR1 antag conf: 31.5; Ga16 ag counter: 5.5; TAAR1 ag counter: 4.5

Results for CCCCCCSc1cccc(-c2nc3cc(C)ccn3c2NCc2ccccc2)c1 ?
OXTR ag: -1.1; TAAR1 antagonist: -26.3; OXTR potentiate: -7.3; V1R ag counter: 0.8; TAAR1 ag: 0.7

How did Cc1ccc(S(=O)(=O)N2[C@@H](Cc3ccccc3)CO[C@H]2CC(=O)c2cccs2)cc1 do in these assays?
TAAR1 antagonist: 8.7; TAAR1 ag: 1.9

Results for Cc1ccc2c(C(=O)CN3CCC(C(N)=O)CC3)c(C)[nH]c2c1 ?
OXTR ag: 0.4; OXTR potentiate: 0.3; V1R ag counter: -0.5

How did O=[N+]([O-])c1cccc(-c2ccc(/C=N/Nc3nc(N4CCCCC4)nc(N4CCCCC4)n3)o2)c1 do in these assays?
OXTR ag: 0.1; TAAR1 antagonist: 51.7*; OXTR potentiate: -5.8; V1R ag counter: 0.8; TAAR1 ag: 6.1; TAAR1 nonsel count: 19.0; TAAR1 antag conf: 34.9; Ga16 ag counter: 4.5; TAAR1 ag counter: 6.3

Results for O=C(NCc1ccccc1)[C@@H]1CCCN1C(=O)[C@H]1CCCN1C(=O)c1ccccc1C(F)(F)F ?
TAAR1 antagonist: 7.6; TAAR1 ag: 0.8

Results for COC(=O)C1=C(C)N(Cc2ccccc2C(F)(F)F)C(=NCc2ccc3c(c2)OCO3)NC1c1cccc(F)c1 (configuration not stated) ?
TAAR1 antagonist: 9.4; TAAR1 ag: 11.2

How did O=C(Nc1ccc(N2CCN(C(=O)c3ccco3)CC2)cc1)c1ccc2c(c1)OCO2 do in these assays?
OXTR ag: 0.1; TAAR1 antagonist: 11.9; OXTR potentiate: -6.7; V1R ag counter: 1.1; TAAR1 ag: 8.2

How did CCOC(=O)C(NC(C)=O)C(=O)Nc1ccc(C)cc1C (configuration not stated) do in these assays?
OXTR ag: 0.3; TAAR1 antagonist: -4.1; OXTR potentiate: -1.2; V1R ag counter: 0.1; TAAR1 ag: 4.8

Assay outcomes as filed in PubChem.
